Test results: ChEMBL document CHEMBL1147105, “In vitro and in vivo activities of PD 0305970 and PD 0326448, new bacterial gyrase/topoisomerase inhibitors with potent antibacterial activities versus multidrug-resistant gram-positive and fastidious organism groups” (2007)
≈ marks a conversion by molar mass, not a printed value.

How the values were obtained:
[1] = test system: Staphylococcus epidermidis; assay: Antibacterial activity against oxacillin-resistant Staphylococcus epidermidis; format: functional
Summary of the method: (§1)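 Broth microdilution MIC per CLSI guidelines, incubated at 35°C. Cation-adjusted Mueller-Hinton broth for nonfastidious organisms and staphylococci. Streptococci tested in the same broth with 3% lysed horse blood. Anaerobes tested in supplemented Brucella broth inside an anaerobe chamber (5% CO2, 5% H2, 90% N2), read after 48 h. Strains were mainly recent clinical isolates with confirmed identity.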

Burkholderia cepacia = assay: Antibacterial activity against Burkholderia cepacia; format: functional
Summary of the method: (§2)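 Broth microdilution MIC following CLSI guidelines, in cation-adjusted Mueller-Hinton broth, incubated at 35°C. Recent clinical isolates and reference strains, with identity confirmed by automated and standard microbiological methods. Results reported as MIC range, MIC50 and MIC90.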

Streptococcus pyogenes = assay: Antibacterial activity against Streptococcus pyogenes; format: functional
Summary of the method: (§3)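 Broth microdilution MIC following CLSI guidelines, in cation-adjusted Mueller-Hinton broth with 3% lysed horse blood. Plates incubated at 35°C. Clinical isolates and reference strains, with identity confirmed by standard microbiological methods.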

Enterococcus faecalis [2] = assay: Antibacterial activity against Enterococcus faecalis; format: functional; summary of the method: as §1
Enterobacter cloacae = assay: Antibacterial activity against Enterobacter cloacae; format: functional; summary of the method: as §2
Corynebacterium jeikeium = assay: Antibacterial activity against Corynebacterium jeikeium; format: functional
Summary of the method: (§4)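 Broth microdilution MIC following CLSI guidelines, in cation-adjusted Mueller-Hinton broth containing 3% lysed horse blood, incubated at 35°C. Clinical isolates with identity confirmed. Reported as MIC range, MIC50 and MIC90.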

Enterococcus faecalis [3] = assay: Antibacterial activity against beta-lactamase positive Enterococcus faecalis; format: functional
Summary of the method: (§5)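 MIC by CLSI broth microdilution for nonfastidious organisms, in cation-adjusted Mueller-Hinton broth incubated at 35°C.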

[4] = test system: Staphylococcus haemolyticus; assay: Antibacterial activity against Staphylococcus haemolyticus; format: functional; summary of the method: as §4
Fusobacterium sp. = assay: Antibacterial activity against Fusobacterium sp.; format: functional
Summary of the method: (§6)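 Anaerobic broth microdilution MIC following CLSI guidelines, in supplemented Brucella broth. Run in an anaerobe chamber under 5% CO2, 5% H2 and 90% N2 at 35°C, and read after 48 h. Reported as MIC range, MIC50 and MIC90.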

Escherichia coli = assay: Antibacterial activity against Escherichia coli; format: functional; summary of the method: as §2
Shigella sonnei = assay: Antibacterial activity against Shigella sonnei; format: functional; summary of the method: as §2
Salmonella enteritidis = assay: Antibacterial activity against Salmonella enterica serovar Enteritidis; format: functional, Salmonella enterica subsp. enterica serovar Enteritidis; summary of the method: as §2
Haemophilus influenzae [5] = assay: Antibacterial activity against beta-lactamase positive Haemophilus influenzae; format: functional
Summary of the method: (§7)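 Broth microdilution MIC following CLSI guidelines, in Haemophilus test medium at 35°C.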

Staphylococcus aureus [6] = assay: Antibacterial activity against oxacillin and levofloxacin-resistant Staphylococcus aureus; format: functional; summary of the method: as §1
Haemophilus influenzae [7] = assay: Antibacterial activity against beta-lactamase negative Haemophilus influenzae; format: functional; summary of the method: as §7
Neisseria gonorrhoeae = assay: Antibacterial activity against Neisseria gonorrhoeae; format: functional
Summary of the method: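 MIC by broth microdilution in gonococcal broth, incubated at 35°C in 5% CO2. Reported as MIC range, MIC50 and MIC90.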

Enterococcus gallinarum = assay: Antibacterial activity against Enterococcus gallinarum; format: functional
Cutibacterium acnes = assay: Antibacterial activity against Propionibacterium acnes; format: functional
[8] = test system: Peptostreptococcus anaerobius; assay: Antibacterial activity against Peptostreptococcus anaerobius; format: functional; summary of the method: as §6
Prevotella sp. = assay: Antibacterial activity against Prevotella sp.; format: functional; summary of the method: as §6
Morganella morganii = assay: Antibacterial activity against Morganella morganii; format: functional; summary of the method: as §2
Citrobacter koseri = assay: Antibacterial activity against Citrobacter diversus; format: functional; summary of the method: as §2
Actinomyces sp. = assay: Antibacterial activity against Actinomyces sp.; format: functional
Bacteroides fragilis = assay: Antibacterial activity against Bacteroides fragilis; format: functional; summary of the method: as §6
Streptococcus salivarius = assay: Antibacterial activity against Streptococcus salivarius; format: functional; summary of the method: as §3
Staphylococcus warneri = assay: Antibacterial activity against Staphylococcus warneri; format: functional; summary of the method: as §2
Serratia marcescens = assay: Antibacterial activity against Serratia marcescens; format: functional; summary of the method: as §2
Shigella dysenteriae = assay: Antibacterial activity against Shigella dysenteriae; format: functional
[9] = test system: Staphylococcus saprophyticus; assay: Antibacterial activity against Staphylococcus saprophyticus; format: functional; summary of the method: as §2
Clostridioides difficile = assay: Antibacterial activity against Clostridium difficile; format: functional; summary of the method: as §6
Bacteroides ovatus = assay: Antibacterial activity against Bacteroides ovatus; format: functional; summary of the method: as §6
Prevotella bivia = assay: Antibacterial activity against Prevotella bivia; format: functional; summary of the method: as §6
Proteus mirabilis = assay: Antibacterial activity against Proteus mirabilis; format: functional; summary of the method: as §2
Corynebacterium sp. = assay: Antibacterial activity against Corynebacterium sp.; format: functional; summary of the method: as §4
Fusobacterium nucleatum = assay: Antibacterial activity against Fusobacterium nucleatum; format: functional; summary of the method: as §6
Pseudomonas aeruginosa = assay: Antibacterial activity against Pseudomonas aeruginosa; format: functional; summary of the method: as §2
[10] = test system: Fusobacterium necrophorum; assay: Antibacterial activity against Fusobacterium necrophorum; format: functional; summary of the method: as §6
[11] = test system: Enterococcus casseliflavus; assay: Antibacterial activity against Enterococcus casseliflavus; format: functional
Clostridium perfringens = assay: Antibacterial activity against Clostridium perfringens; format: functional; summary of the method: as §1
Acinetobacter sp. = assay: Antibacterial activity against Acinetobacter sp.; format: functional; summary of the method: as §2
Proteus vulgaris = assay: Antibacterial activity against Proteus vulgaris; format: functional; summary of the method: as §2
Moraxella catarrhalis = assay: Antibacterial activity against beta-lactamase negative Moraxella catarrhalis; format: functional
Streptococcus mitis = assay: Antibacterial activity against Streptococcus mitis; format: functional; summary of the method: as §3
Prevotella buccae = assay: Antibacterial activity against Prevotella buccae; format: functional; conditions: Segatella buccae; summary of the method: as §6
Klebsiella pneumoniae = assay: Antibacterial activity against Klebsiella pneumoniae; format: functional; summary of the method: as §2
Staphylococcus aureus [12] = assay: Antibacterial activity against oxacillin-resistant Staphylococcus aureus; format: functional; summary of the method: as §1
Streptococcus pneumoniae = assay: Antibacterial activity against penicillin-intermediate resistant Streptococcus pneumoniae; format: functional; summary of the method: as §1
Enterococcus faecium = assay: Antibacterial activity against VanA-resistant Enterococcus faecium; format: functional; summary of the method: as §1
Staphylococcus aureus [13] = assay: Antibacterial activity against oxacillin-susceptible Staphylococcus aureus; format: functional; summary of the method: as §5

## C[C@H]1NCc2cc(-c3ccc4c(=O)c(C(=O)O)cn(C5CC5)c4c3OC(F)F)ccc21 [GARENOXACIN]
[1]
  MIC50: 2 µg/mL (≈ 4.69 µM)
  MIC90: 32 µg/mL (≈ 75 µM)
Burkholderia cepacia
  MIC50: 32 µg/mL (≈ 75 µM)
  MIC90: > 64 µg/mL
Streptococcus pyogenes
  MIC50: 0.125 µg/mL (≈ 0.293 µM)
  MIC90: 0.25 µg/mL (≈ 0.586 µM)
Enterococcus faecalis [2]
  MIC50: 2 µg/mL (≈ 4.69 µM)
  MIC90: 4 µg/mL (≈ 9.38 µM)
Enterobacter cloacae
  MIC50: 0.125 µg/mL (≈ 0.293 µM)
  MIC90: 2 µg/mL (≈ 4.69 µM)
Corynebacterium jeikeium
  MIC50: 0.25 µg/mL (≈ 0.586 µM)
  MIC90: 0.25 µg/mL (≈ 0.586 µM)
Enterococcus faecalis [3]
  MIC: 0.125 µg/mL (≈ 0.293 µM)
[4]
  MIC50: 0.06 µg/mL (≈ 0.141 µM)
  MIC90: 4 µg/mL (≈ 9.38 µM)
Fusobacterium sp.
  MIC: 0.125 µg/mL (≈ 0.293 µM)
Escherichia coli
  MIC50: 0.06 µg/mL (≈ 0.141 µM)
  MIC90: 1 µg/mL (≈ 2.35 µM)
Shigella sonnei
  MIC50: 0.03 µg/mL (≈ 0.0704 µM)
  MIC90: 0.125 µg/mL (≈ 0.293 µM)
Salmonella enteritidis
  MIC50: 0.03 µg/mL (≈ 0.0704 µM)
  MIC90: 0.125 µg/mL (≈ 0.293 µM)
Haemophilus influenzae [5]
  MIC50: 0.015 µg/mL (≈ 0.0352 µM)
  MIC90: 0.03 µg/mL (≈ 0.0704 µM)
Staphylococcus aureus [6]
  MIC50: 2 µg/mL (≈ 4.69 µM)
  MIC90: 4 µg/mL (≈ 9.38 µM)
Haemophilus influenzae [7]
  MIC50: 0.008 µg/mL (≈ 0.0188 µM)
  MIC90: 0.03 µg/mL (≈ 0.0704 µM)
Neisseria gonorrhoeae
  MIC50: 0.004 µg/mL (≈ 0.00938 µM)
  MIC90: 0.004 µg/mL (≈ 0.00938 µM)
Enterococcus gallinarum
  MIC50: 0.25 µg/mL (≈ 0.586 µM)
  MIC90: 0.2 µg/mL (≈ 0.469 µM)
Cutibacterium acnes
  MIC50: 1 µg/mL (≈ 2.35 µM)
  MIC90: 2 µg/mL (≈ 4.69 µM)
[8]
  MIC: 0.015 µg/mL (≈ 0.0352 µM)
Prevotella sp.
  MIC50: 0.25 µg/mL (≈ 0.586 µM)
  MIC90: 1 µg/mL (≈ 2.35 µM)
Morganella morganii
  MIC50: 2 µg/mL (≈ 4.69 µM)
  MIC90: 32 µg/mL (≈ 75 µM)
Citrobacter koseri
  MIC50: 0.125 µg/mL (≈ 0.293 µM)
  MIC90: 0.25 µg/mL (≈ 0.586 µM)
Actinomyces sp.
  MIC: 0.125 µg/mL (≈ 0.293 µM)
Bacteroides fragilis
  MIC50: 0.5 µg/mL (≈ 1.17 µM)
  MIC90: 2 µg/mL (≈ 4.69 µM)
Streptococcus salivarius
  MIC50: 0.125 µg/mL (≈ 0.293 µM)
  MIC90: 0.25 µg/mL (≈ 0.586 µM)
Staphylococcus warneri
  MIC: 0.03 µg/mL (≈ 0.0704 µM)
Serratia marcescens
  MIC50: 1 µg/mL (≈ 2.35 µM)
  MIC90: 8 µg/mL (≈ 18.8 µM)
Shigella dysenteriae
  MIC50: 0.03 µg/mL (≈ 0.0704 µM)
  MIC90: 0.125 µg/mL (≈ 0.293 µM)
[9]
  MIC50: 0.03 µg/mL (≈ 0.0704 µM)
  MIC90: 0.06 µg/mL (≈ 0.141 µM)
Clostridioides difficile
  MIC50: 0.5 µg/mL (≈ 1.17 µM)
  MIC90: 1 µg/mL (≈ 2.35 µM)
Bacteroides ovatus
  MIC50: 2 µg/mL (≈ 4.69 µM)
  MIC90: 4 µg/mL (≈ 9.38 µM)
Prevotella bivia
  MIC50: 0.25 µg/mL (≈ 0.586 µM)
  MIC90: 1 µg/mL (≈ 2.35 µM)
Proteus mirabilis
  MIC50: 0.5 µg/mL (≈ 1.17 µM)
  MIC90: 16 µg/mL (≈ 37.5 µM)
Corynebacterium sp.
  MIC50: 0.25 µg/mL (≈ 0.586 µM)
  MIC90: 64 µg/mL (≈ 150 µM)
Fusobacterium nucleatum
  MIC: 0.125 µg/mL (≈ 0.293 µM)
Pseudomonas aeruginosa
  MIC50: 2 µg/mL (≈ 4.69 µM)
  MIC90: > 64 µg/mL
[10]
  MIC: 0.125 µg/mL (≈ 0.293 µM)
[11]
  MIC50: 0.25 µg/mL (≈ 0.586 µM)
  MIC90: 0.5 µg/mL (≈ 1.17 µM)
Clostridium perfringens
  MIC50: 0.5 µg/mL (≈ 1.17 µM)
  MIC90: 1 µg/mL (≈ 2.35 µM)
Acinetobacter sp.
  MIC50: 0.125 µg/mL (≈ 0.293 µM)
  MIC90: 16 µg/mL (≈ 37.5 µM)
Proteus vulgaris
  MIC: 0.25 µg/mL (≈ 0.586 µM)
Moraxella catarrhalis
  MIC50: 0.03 µg/mL (≈ 0.0704 µM)
  MIC90: 0.03 µg/mL (≈ 0.0704 µM)
Streptococcus mitis
  MIC50: 0.125 µg/mL (≈ 0.293 µM)
  MIC90: 0.25 µg/mL (≈ 0.586 µM)
Prevotella buccae
  MIC50: 0.25 µg/mL (≈ 0.586 µM)
  MIC90: 1 µg/mL (≈ 2.35 µM)
Klebsiella pneumoniae
  MIC50: 0.25 µg/mL (≈ 0.586 µM)
  MIC90: 1 µg/mL (≈ 2.35 µM)
Staphylococcus aureus [12]
  MIC50: 2 µg/mL (≈ 4.69 µM)
  MIC90: 2 µg/mL (≈ 4.69 µM)
Streptococcus pneumoniae
  MIC50: 0.25 µg/mL (≈ 0.586 µM)
  MIC90: 0.25 µg/mL (≈ 0.586 µM)
Enterococcus faecium
  MIC50: 8 µg/mL (≈ 18.8 µM)
  MIC90: 16 µg/mL (≈ 37.5 µM)
Staphylococcus aureus [13]
  MIC50: 0.06 µg/mL (≈ 0.141 µM)
  MIC90: 0.06 µg/mL (≈ 0.141 µM)
